Measurements reported in ChEMBL document CHEMBL1151946, “Doxazosin-related alpha1-adrenoceptor antagonists with prostate antitumor activity” (J Med Chem, 2009).
Calls of active or inactive are those of the source. The calls are words filed in the database; no cut-off is given here.

Columns and labels:
PC-3 [1] = assay: Cytotoxicity against human PC3 cells after 72 hrs by CellTitter-Glo luminescent cell viability assay; type: functional, cell-based; conditions: PC-3, 72 h
[2] = target: T1, Alpha-1D adrenergic receptor (Homo sapiens, UniProt P25100); assay: Displacement of [3H]prazosin from human Alpha-1D adrenoceptor expressed in CHO cells; type: cell-based
T1 sequence (P25100 whole entry): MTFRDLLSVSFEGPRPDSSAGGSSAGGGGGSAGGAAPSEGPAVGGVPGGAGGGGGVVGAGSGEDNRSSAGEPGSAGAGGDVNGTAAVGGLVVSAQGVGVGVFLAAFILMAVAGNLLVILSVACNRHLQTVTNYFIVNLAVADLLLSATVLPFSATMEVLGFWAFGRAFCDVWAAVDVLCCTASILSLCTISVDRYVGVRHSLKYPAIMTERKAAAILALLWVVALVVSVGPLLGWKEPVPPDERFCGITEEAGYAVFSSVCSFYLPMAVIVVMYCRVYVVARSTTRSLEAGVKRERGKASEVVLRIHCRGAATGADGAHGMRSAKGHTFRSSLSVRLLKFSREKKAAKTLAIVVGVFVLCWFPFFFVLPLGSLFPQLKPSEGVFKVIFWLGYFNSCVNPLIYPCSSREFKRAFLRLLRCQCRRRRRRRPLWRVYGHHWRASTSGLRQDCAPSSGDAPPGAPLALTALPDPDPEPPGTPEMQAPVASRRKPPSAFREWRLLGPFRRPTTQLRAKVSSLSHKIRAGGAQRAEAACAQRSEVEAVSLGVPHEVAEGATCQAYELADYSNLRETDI
Method in brief: (§1)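 Radioligand competition binding used [3H]prazosin on membranes of CHO cells expressing human α1a, α1b or α1d adrenoceptor. IC50 values were converted to pKi by the Cheng-Prusoff equation. Data come from two to three experiments run in triplicate, agreeing within ±20%.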

[3] = target: T2, Alpha-1A adrenergic receptor (Homo sapiens, UniProt P35348); assay: Displacement of [3H]prazosin from human alpha1A adrenoceptor expressed in CHO cells; type: cell-based; method in brief: as §1
T2 sequence (P35348 whole entry): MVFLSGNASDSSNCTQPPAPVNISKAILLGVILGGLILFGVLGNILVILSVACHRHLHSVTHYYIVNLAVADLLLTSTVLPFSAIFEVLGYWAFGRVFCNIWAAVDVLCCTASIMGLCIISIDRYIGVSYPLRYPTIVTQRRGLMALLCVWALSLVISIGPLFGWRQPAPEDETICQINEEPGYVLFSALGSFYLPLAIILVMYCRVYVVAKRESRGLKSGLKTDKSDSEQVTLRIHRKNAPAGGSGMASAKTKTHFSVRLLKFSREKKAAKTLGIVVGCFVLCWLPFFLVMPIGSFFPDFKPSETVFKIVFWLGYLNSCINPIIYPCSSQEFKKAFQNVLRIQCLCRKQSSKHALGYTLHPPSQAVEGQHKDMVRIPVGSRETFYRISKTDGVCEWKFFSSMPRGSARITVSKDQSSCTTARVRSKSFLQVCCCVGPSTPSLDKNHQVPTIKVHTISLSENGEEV

[4] = target: T3, Alpha-1B adrenergic receptor (Homo sapiens, UniProt P35368); assay: Displacement of [3H]prazosin from human Alpha-1B adrenoceptor expressed in CHO cells; type: cell-based; method in brief: as §1
T3 sequence (P35368 whole entry): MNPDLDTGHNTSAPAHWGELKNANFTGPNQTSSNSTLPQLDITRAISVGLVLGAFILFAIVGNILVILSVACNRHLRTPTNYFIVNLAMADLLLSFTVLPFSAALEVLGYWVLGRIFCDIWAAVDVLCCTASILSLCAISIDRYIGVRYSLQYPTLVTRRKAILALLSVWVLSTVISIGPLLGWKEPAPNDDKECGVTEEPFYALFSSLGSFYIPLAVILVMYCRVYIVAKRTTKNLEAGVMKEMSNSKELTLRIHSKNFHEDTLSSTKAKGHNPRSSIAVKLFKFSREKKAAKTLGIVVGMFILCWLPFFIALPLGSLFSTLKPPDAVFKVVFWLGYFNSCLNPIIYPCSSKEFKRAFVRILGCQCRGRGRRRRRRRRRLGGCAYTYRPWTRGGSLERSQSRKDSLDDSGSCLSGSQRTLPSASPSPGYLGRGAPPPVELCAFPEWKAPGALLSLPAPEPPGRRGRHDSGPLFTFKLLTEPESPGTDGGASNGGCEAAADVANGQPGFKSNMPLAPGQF

[5] = target: T4, Alpha-1A adrenergic receptor (Rattus norvegicus, UniProt P43140); assay: Antagonist activity at rat alpha1A adrenoceptor assessed as inhibition if norepinephrine-induced contraction of vas deference; type: functional; conditions: read-out: pA2 (converted)
T4 sequence (P43140 whole entry): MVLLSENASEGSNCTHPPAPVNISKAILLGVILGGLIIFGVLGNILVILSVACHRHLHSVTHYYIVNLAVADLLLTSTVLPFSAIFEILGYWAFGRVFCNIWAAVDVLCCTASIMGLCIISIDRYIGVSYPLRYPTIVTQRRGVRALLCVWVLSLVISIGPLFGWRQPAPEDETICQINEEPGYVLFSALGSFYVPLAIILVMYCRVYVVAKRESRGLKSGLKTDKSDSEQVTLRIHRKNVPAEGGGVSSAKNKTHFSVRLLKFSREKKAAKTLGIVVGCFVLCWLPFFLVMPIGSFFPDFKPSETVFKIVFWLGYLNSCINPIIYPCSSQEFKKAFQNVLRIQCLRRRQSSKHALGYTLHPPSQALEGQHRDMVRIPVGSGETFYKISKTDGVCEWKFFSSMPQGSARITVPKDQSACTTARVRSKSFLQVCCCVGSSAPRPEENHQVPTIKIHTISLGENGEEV
Method in brief: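 Isolated rat tissue contraction assay. The α1A response used vas deferens with (-)-noradrenaline as agonist, α1D used thoracic aorta with (-)-noradrenaline, and α1B used spleen with (-)-phenylephrine. pA2 values are means ± SEM over three antagonist concentrations, each tested at least four times. Where the Schild slope differed from unity, pKB was calculated by van Rossum at the lowest antagonist concentration giving log(CR−1) ≥0.5.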

LNCaP [6] = assay: Cytotoxicity against human LNCAP cells after 72 hrs by CellTitter-Glo luminescent cell viability assay; type: functional, cell-based
DU-145 [7] = assay: Cytotoxicity against human DU145 cells after 72 hrs by CellTitter-Glo luminescent cell viability assay; type: functional, cell-based; conditions: DU-145, 72 h
LNCaP [8] = assay: Induction of apoptosis in human LNCAP cells assessed as caspase 3/7 activation after 24 hrs Caspase-Glo 3/7 assay; type: functional, cell-based; conditions: Homo sapiens, LNCaP, 24 h; read-out: EC50
NHDF [9] = assay: Cytotoxicity against human NHDF cells after 72 hrs by CellTitter-Glo luminescent cell viability assay; type: functional, cell-based
PC-3 [10] = assay: Induction of apoptosis in human PC3 cells xenografted in NU/NU mouse assessed as DNA fragmentation at 0.3 to 3 mg/kg by agarose gel electrophoresis; type: functional, organism-based
Method in brief: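 DNA from PC-3 subcutaneous tumors of orally treated nude mice was run on an electrophoretic gel. Apoptosis was scored as a DNA ladder pattern.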

PC-3 [11] = assay: Antiangiogenic activity in human PC3 cells xenografted in NU/NU mouse assessed as reduction vascularization at 3 mg/kg by immunohistochemistry; type: functional, organism-based; parameters: dose 3 mg/kg
Method in brief: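 Vascularization of PC-3 flank tumors from nude mice dosed orally was assessed by immunohistochemistry with rat anti-mouse CD31 monoclonal antibody as endothelial marker. Doses were 0.3, 1 and 3 mg/kg.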

DU-145 [12] = assay: Induction of apoptosis in human DU145 cells assessed as caspase 3/7 activation after 24 hrs Caspase-Glo 3/7 assay; type: functional, cell-based; conditions: Homo sapiens, DU-145, 24 h
NHDF [13] = assay: Induction of apoptosis in human NHDF cells assessed as caspase 3/7 activation after 24 hrs Caspase-Glo 3/7 assay; type: functional, cell-based
PC-3 [14] = assay: Induction of apoptosis in human PC3 cells assessed as caspase 3/7 activation after 24 hrs by Caspase-Glo 3/7 assay; type: functional, cell-based; conditions: PC-3, 24 h

SMILES	IC50 (PC-3 [1]) [µM]	Ki [2] [µM]	Ki [3] [µM]	Ki [4] [µM]	Kb [5] [µM]	EC50 (PC-3 [1]) [µM]	IC50 (LNCaP [6]) [µM]	EC50 (DU-145 [7]) [µM]	IC50 (DU-145 [7]) [µM]	EC50 (LNCaP [8]) [µM]	EC50 (NHDF [9]) [µM]	IC50 (NHDF [9]) [µM]	Activity (PC-3 [10])	Activity (PC-3 [11])	EC50 (DU-145 [12]) [µM]	EC50 (NHDF [13]) [µM]	EC50 (PC-3 [14]) [µM]
COc1cc2nc(N3CCN(C(=O)C4COc5ccccc5O4)[C@@H]4CCCC[C@@H]43)nc(N)c2cc1OC (single isomer, unassigned)	1.02	0.00049	0.00339	0.00141	–	–	–	–	–	–	–	–	–	–	–	–	–
COc1cc2nc(N3CCN(C(=O)c4ccco4)[C@H]4CCCC[C@H]43)nc(N)c2cc1OC [CYCLAZOSIN]	–	0.00017	0.0055	0.000324	0.00123	–	–	–	–	–	–	–	–	–	–	–	–
COc1cc2nc(N3CCN(C(=O)C4COc5ccccc5O4)CC3)nc(N)c2cc1OC (stereo unspecified) [DOXAZOSIN]	38.6	–	–	–	–	> 100	28.1	> 100	37.4	100	40.4	43	Active	Active	> 100	40.4	> 100
